Publication PMC4017091 (Bioorganic & medicinal chemistry, 2013)
“Also recorded” adds a separate entry of the source. Values belong to the molecule of their own block, whether it stands above or below them.

Columns and labels:
human 5-LOX [1] = molecular target: T1, human 5-LOX (Homo sapiens, UniProt P09917); assay: Human 5-LOX inhibition screening UV assay; assay type: biochemical; conditions: 50 μM compound; 100 μM linoleic acid substrate; 10 min pre-incubation
T1 sequence (P09917 1-674): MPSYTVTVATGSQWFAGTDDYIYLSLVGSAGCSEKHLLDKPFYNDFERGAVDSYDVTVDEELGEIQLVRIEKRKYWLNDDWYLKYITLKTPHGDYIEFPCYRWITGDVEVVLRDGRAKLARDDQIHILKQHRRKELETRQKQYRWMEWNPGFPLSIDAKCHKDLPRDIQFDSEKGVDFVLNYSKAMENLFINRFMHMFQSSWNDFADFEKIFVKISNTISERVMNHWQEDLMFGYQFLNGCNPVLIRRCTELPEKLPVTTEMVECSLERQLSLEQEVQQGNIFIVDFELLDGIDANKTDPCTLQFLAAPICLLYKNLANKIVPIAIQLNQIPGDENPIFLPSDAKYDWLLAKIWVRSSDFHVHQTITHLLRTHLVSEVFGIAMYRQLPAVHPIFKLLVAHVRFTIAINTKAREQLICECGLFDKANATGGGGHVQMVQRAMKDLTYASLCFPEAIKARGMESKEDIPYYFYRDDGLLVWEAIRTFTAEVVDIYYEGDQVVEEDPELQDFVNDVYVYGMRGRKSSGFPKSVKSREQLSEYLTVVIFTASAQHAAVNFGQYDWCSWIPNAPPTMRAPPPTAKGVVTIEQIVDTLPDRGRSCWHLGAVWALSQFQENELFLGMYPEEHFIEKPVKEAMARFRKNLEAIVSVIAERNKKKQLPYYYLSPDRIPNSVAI
Method in brief: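 Human 5-LOX was diluted 1:4000 in 50 mM Tris pH 7.5 with 2 mM EDTA and 2 mM CaCl2, plus ATP (2 mM stock). It was pre-incubated 10 min at room temperature with test compound diluted from DMSO stock, or a DMSO-only control. Linoleic acid (20 mM ethanolic stock) was added, and HPOD conjugated diene formation was followed at 234 nm over 20 min. Residual activity was taken relative to the control. Three independent experiments; mean with SD.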

[2] = molecular target: T2, COX-2 (human recombinant) (Homo sapiens, UniProt P35354); assay: COX-2 inhibition screening assay; assay type: biochemical; conditions: 50 μM compound; 2 mM arachidonic acid substrate
T2 sequence (P35354 18-604): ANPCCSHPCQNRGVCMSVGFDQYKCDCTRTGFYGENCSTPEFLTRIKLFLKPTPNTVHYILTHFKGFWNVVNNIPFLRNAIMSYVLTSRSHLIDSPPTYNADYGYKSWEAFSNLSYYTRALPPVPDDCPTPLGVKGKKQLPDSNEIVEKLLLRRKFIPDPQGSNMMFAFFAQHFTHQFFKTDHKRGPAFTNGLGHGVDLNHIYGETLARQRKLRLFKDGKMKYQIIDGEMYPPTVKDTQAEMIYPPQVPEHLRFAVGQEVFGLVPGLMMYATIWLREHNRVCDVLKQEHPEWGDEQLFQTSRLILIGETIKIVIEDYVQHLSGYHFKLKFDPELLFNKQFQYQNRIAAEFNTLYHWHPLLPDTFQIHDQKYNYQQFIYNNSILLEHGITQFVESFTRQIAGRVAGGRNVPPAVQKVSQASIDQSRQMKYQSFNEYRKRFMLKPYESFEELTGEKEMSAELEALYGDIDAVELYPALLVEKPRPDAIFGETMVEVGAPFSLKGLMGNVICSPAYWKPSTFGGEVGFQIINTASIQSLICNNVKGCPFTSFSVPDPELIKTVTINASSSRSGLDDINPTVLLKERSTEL
Method in brief: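 Human recombinant COX-2 was diluted 1:1000 in 0.1 M Tris pH 8.0 with hematin. It was pre-incubated 5 min at room temperature with test compound from a 1.1 mM DMSO solution, or DMSO for the positive control. Freshly made TMPD and then arachidonic acid were added, with no arachidonic acid in negative controls. After 5 more min at room temperature, TMPD oxidation was read at 550 nm. Triplicate; mean with SD.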

[3] = system: soybean lipoxygenase-1 (SLO-1); conditions: cited from earlier work
potato 5-lipoxygenase = conditions: cited from earlier work
human 5-LOX [4] = molecular target: T1, human 5-LOX; assay: Michaelis-Menten enzyme kinetics of human 5-LOX versus ATP or linoleic acid; assay type: biochemical; conditions: for type of modulation versus linoleic acid: varied linoleic acid
h-5-LOX = molecular target: T3, h-5-LOX (Homo sapiens, UniProt P09917); assay: h-5-LOX activity with arachidonic acid as substrate; assay type: biochemical; conditions: 50 μM compound; 100 μM arachidonic acid
T3 sequence (P09917 1-674): T1 sequence (P09917 1-674)

[5] = linoleic acid conversion, non-essential activation model

effect on h-5-LOX activity (in words) (human 5-LOX [1]): little inhibition | effect on COX-2 activity (in words) [2]: little inhibition
Compound: CCCCCCCCCCCCCCCc1cccc(O)c1C(=O)O [Compound 14, Anacardic acid, reference compound]

effect on h-5-LOX activity (in words) (human 5-LOX [1]): little inhibition | effect on COX-2 activity (in words) [2]: little inhibition
Compound: CCCCCCCCCCc1cccc(O)c1C(=O)O [Compound 15]

effect on h-5-LOX activity (in words) (human 5-LOX [1]): little inhibition | effect on COX-2 activity (in words) [2]: little inhibition
Compound: CCCCCc1cccc(O)c1C(=O)O [Compound 16]

Compound: CCCCCCCCCCCCCCCc1cc(O)cc(O)c1C(=O)O [Compound 17]
effect on h-5-LOX activity (in words) (human 5-LOX [1]): slight improvement in the inhibitory potency

Compound: CCCCCCCc1ccc(CCc2cc(O)cc(O)c2C(=O)O)cc1 [Compound 19]
effect on soybean lipoxygenase-1 (SLO-1) [3]: allosteric inhibitor

effect on h-5-LOX activity (in words) (human 5-LOX [1]): neither inhibition nor activation
Compound: CCCCCCCCCCCCCCOc1cccc(O)c1C(=O)O [Compound 21]
effect on potato 5-LOX (potato 5-lipoxygenase): strong activation; also recorded: allosteric activator

Compound: CCCCCOc1ccc(COc2cccc(O)c2C(=O)[O-])cc1.[K+] [Compound 23a, potassium 2-hydroxy-6-((4-(pentyloxy)benzyl)oxy)benzoate]
effect on h-5-LOX activity (in words) (human 5-LOX [1]): strong activation | α (change in the affinity of substrate binding) (human 5-LOX [4]; [5]): 0.0438 | β (change in the catalytic constant) (human 5-LOX [4]; [5]): 1.76 | type of modulation versus ATP (human 5-LOX [4]; varied ATP, 100 μM linoleic acid): non-competitive activation | type of modulation versus linoleic acid (human 5-LOX [4]; 100 μM ATP): non-essential mixed type activation | activation of linoleic acid conversion versus compound concentration (human 5-LOX [4]; various concentrations of compound, linoleic acid substrate): concentration dependent activation | Vmax^app (human 5-LOX [4]; versus ATP, 12.5 μM 23a, 100 μM linoleic acid): 0.3861 ± 0.0073 µM/s | Vmax^app (human 5-LOX [4]; versus ATP, 25 μM 23a, 100 μM linoleic acid): 0.5236 ± 0.0137 µM/s | Vmax^app (human 5-LOX [4]; versus linoleic acid, 12.5 μM 23a, 100 μM ATP): 2.39 ± 0.07 µM/s | Vmax^app (human 5-LOX [4]; versus linoleic acid, 25 μM 23a, 100 μM ATP): 2.70 ± 0.05 µM/s | modulation of h-5-LOX activity toward arachidonic acid (h-5-LOX): no modulation; also recorded: no effect

Compound: CCCCCCCOc1ccc(COc2cccc(O)c2C(=O)[O-])cc1.[K+] [Compound 23b, Potassium 2-((4-(heptyloxy)benzyl)oxy)-6-hydroxybenzoate]
effect on h-5-LOX activity (in words) (human 5-LOX [1]): no or little inhibition

Compound: CCCCCCCCCOc1ccc(COc2cccc(O)c2C(=O)[O-])cc1.[K+] [Compound 23c, Potassium 2-hydroxy-6-((4-(nonyloxy)benzyl)oxy)benzoate]
effect on h-5-LOX activity (in words) (human 5-LOX [1]): no or little inhibition

Compound: CC(C)CCCC(C)CCOc1ccc(COc2cccc(O)c2C(=O)[O-])cc1.[K+] (stereo not drawn) [Compound 23d, Potassium 2-((4-((3,7-dimethyloctyl)oxy)benzyl)oxy)-6-hydroxybenzoate]
Ki′ (dissociation constant of inhibitor to enzyme-substrate complex) (human 5-LOX [4]; linoleic acid conversion, mixed type inhibition model): 140 µM | type of modulation versus linoleic acid (human 5-LOX [4]; 100 μM ATP): mixed-type inhibition | Vmax^app (human 5-LOX [4]; versus linoleic acid, 25 μM 23d): 1.84 ± 0.25 µM/s | Vmax^app (human 5-LOX [4]; versus linoleic acid, 50 μM 23d): 1.47 ± 0.16 µM/s | modulation of h-5-LOX activity toward arachidonic acid (h-5-LOX): no modulation; also recorded: no effect

Compound: Oc1ccccc1-c1nc2ccccc2o1 [Compound 25, 2-(benzo[d]oxazol-2-yl)phenol]
effect on h-5-LOX activity (in words) (human 5-LOX [1]): did not inhibit; also recorded: no inhibition

Km (human 5-LOX [4]; read-out: Km of the substrate for h-5-LOX, no modulator): 600 µM
Compound: CCCCC/C=C\C/C=C\CCCCCCCC(=O)O [linoleic acid]
